The species named for the assay is Rattus norvegicus. The experiment in a line: Effect on the survival of rat aortic smooth muscle cells. Type of assay: functional. On the set-up: concentration or dose not given beside the values. Put shortly: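 Rat aortic smooth muscle cells in culture, pretreated 30 min with test compound at 30 μM, then vehicle or sodium nitroprusside (1 mM) added for another 24 h. Viability read by MTT assay and TUNEL.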
The compound SODIUM NITROPRUSSIDE returned a Cell survival of 41.3%.
`OCc1ccc(-c2nn(-c3ccccc3)c3ccccc23)o1` gave a Cell survival of 93.9%.
As for `OCc1ccc(-c2nn(Cc3ccccc3)c3ccccc23)o1`, the Cell survival is recorded as 94.7%.
Next, `Cc1ccc(-c2nn(Cc3ccccc3)c3ccccc23)o1`: 31.1%; `OCc1ccc(-c2nn(Cc3ccccc3)c3cc4c(cc23)OCO4)o1`: 75.8%; `OCc1ccc(-c2nn(Cc3ccccc3)c3cc(F)ccc23)o1`: 83.3%.
The figure for `CNCc1ccc(-c2nn(Cc3ccccc3)c3ccccc23)o1` is 57.2%; for `COC(=O)c1ccc(-c2nn(Cc3ccccc3)c3ccccc23)o1` it is 78%; for `COc1ccc2c(-c3ccc(CO)o3)nn(Cc3ccccc3)c2c1` it is 84.5%.
The compound `CCN(CC)Cc1ccc(-c2nn(Cc3ccccc3)c3ccccc23)o1` returned a Cell survival of 39.7%.
`COCc1ccc(-c2nn(Cc3ccccc3)c3ccccc23)o1` came in with a Cell survival of 93.2%.

(Values after ChEMBL document CHEMBL1135607, “1-Benzyl-3-(5'-hydroxymethyl-2'-furyl)indazole (YC-1) derivatives as novel inhibitors against sodium nitroprusside-induced apoptosis” (2002).)
